Test results reported in ChEMBL document CHEMBL1142216, “Clinical prediction tool to identify patients with Pseudomonas aeruginosa respiratory tract infections at greatest risk for multidrug resistance” (2007).

Columns and labels:
Type in all cases: functional
Pseudomonas aeruginosa [1] = test: Antibiotic susceptibility by resistance against non-MDR Pseudomonas aeruginosa from samples collected from patients
Summary of the method: (§1)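 Clinical P. aeruginosa respiratory isolates from hospitalized patients. Susceptibility testing was done by the hospital microbiology laboratory using Kirby-Bauer disk diffusion and interpreted by Clinical and Laboratory Standards Institute guidelines. Laboratory-reported susceptibilities and MICs were abstracted retrospectively. Isolates were grouped overall and by resistance to at least four drug classes (MDR versus non-MDR).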

Pseudomonas aeruginosa [2] = test: Antibiotic susceptibility by resistance against MDR Pseudomonas aeruginosa from samples collected from patients; summary of the method: as §1
Pseudomonas aeruginosa [3] = test: Antibiotic susceptibility by resistance against Pseudomonas aeruginosa from samples collected from patients; summary of the method: as §1

Question: `NCC[C@H](O)C(=O)N[C@@H]1C[C@H](N)[C@@H](O[C@H]2O[C@H](CN)[C@@H](O)[C@H](O)[C@H]2O)[C@H](O)[C@H]1O[C@H]1O[C@H](CO)[C@@H](O)[C@H](N)[C@H]1O` [AMIKACIN] was tested. Which Activity (Pseudomonas aeruginosa [1]) did it give?
Answer: 95.6%

Question: And the Activity (Pseudomonas aeruginosa [2])?
Answer: 82%

Question: And the Activity (Pseudomonas aeruginosa [3])?
Answer: 90.9%

Question: How did the Activity (Pseudomonas aeruginosa [1]) turn out when `CO/N=C(\C(=O)N[C@@H]1C(=O)N2C(C(=O)[O-])=C(C[N+]3(C)CCCC3)CS[C@H]12)c1csc(N)n1` [CEFEPIME] was run?
Answer: 97.4%

Question: What about the Activity (Pseudomonas aeruginosa [2]) of the same molecule?
Answer: 52.5%

Question: And the Activity (Pseudomonas aeruginosa [3])?
Answer: 81.8%

Question: What does the source list for `C[C@H]1[C@H](NC(=O)/C(=N\OC(C)(C)C(=O)O)c2csc(N)n2)C(=O)N1S(=O)(=O)O` [AZTREONAM]?
Answer: Activity (Pseudomonas aeruginosa [1]): 79%; Activity (Pseudomonas aeruginosa [2]): 18.9%; Activity (Pseudomonas aeruginosa [3]): 58.1%

Question: How did the Activity (Pseudomonas aeruginosa [1]) turn out when `C[C@@H](O)[C@H]1C(=O)N2C(C(=O)O)=C(S[C@@H]3CN[C@H](C(=O)N(C)C)C3)[C@H](C)[C@H]12` [MEROPENEM] was run?
Answer: 76.9%

Question: What about the Activity (Pseudomonas aeruginosa [2]) of the same molecule?
Answer: 17.2%

Question: What about the Activity (Pseudomonas aeruginosa [3]) of the same molecule?
Answer: 56.1%

Question: How did the Activity (Pseudomonas aeruginosa [1]) turn out when `NC[C@H]1O[C@H](O[C@H]2[C@H](O)[C@@H](O[C@H]3O[C@H](CO)[C@@H](O)[C@H](N)[C@H]3O)[C@H](N)C[C@@H]2N)[C@H](N)C[C@@H]1O` [TOBRAMYCIN] was run?
Answer: 83.8%

Question: What about the Activity (Pseudomonas aeruginosa [2]) of the same molecule?
Answer: 36.9%

Question: And the Activity (Pseudomonas aeruginosa [3])?
Answer: 67.5%

Question: How did the Activity (Pseudomonas aeruginosa [1]) turn out when `O=C(O)c1cn(C2CC2)c2cc(N3CCNCC3)c(F)cc2c1=O` [CIPROFLOXACIN] was run?
Answer: 63.3%

Question: What about the Activity (Pseudomonas aeruginosa [2]) of the same molecule?
Answer: 3.3%

Question: And the Activity (Pseudomonas aeruginosa [3])?
Answer: 42.5%
